One assay has as its system HFF-1. As to the kind of experiment: Cytotoxicity against HFF1 cells assessed as inhibition of cell growth measured after 72 hrs by MTT assay. The assay is classed as cell-based. Particulars: Homo sapiens, HFF-1, 72 h. An outline of the steps: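 Cells grown as monolayers at 37 °C, 5% CO2, seeded and left overnight, then exposed to drug or vehicle for 72 h. MTT (20 μL of 3 mg/mL) added for 4 h, supernatant removed, formazan dissolved in DMSO, absorbance read at 570 nm. IC50 from nonlinear regression of log concentration–response curves; at least three independent experiments.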

The subject of assay [1] is A 172. As to the kind of experiment: Induction of morphological changes in human A172 cells assessed as membrane blebbing at 11 uM measured after 48 hrs by Giemsa-staining based microscopic analysis. Format: functional, cell-based.
Assay [2] deals with A 172. As to the kind of experiment: Antimigratory activity against human A172 cells at 30 uM measured after 4 hrs by Giemsa staining based transwell migration assay. The assay is classed as functional, cell-based. An outline of the steps:
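A172 cells (1 x 10^5) were treated with compound and seeded into inserts with 8.0 μm PET membrane in serum-free medium. DMEM with 10% FBS was in the lower well; wells without FBS served as control. After 4 h, migrated cells were Giemsa-stained and imaged at 10X, 5 fields per well.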

Assay [3] addresses T1, Protein disulfide-isomerase (Homo sapiens, UniProt P07237). As to the kind of experiment: Inhibition of recombinant human N-terminal His-tagged PDI expressed in Escherichia coli BL21 (DE3) pLysS assessed as reduction in enzyme-mediated bovine insulin aggregation at 40 uM measured after 1 hr in presence of 1 to 2 mM NAC. The essentials:
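Compounds pretreated with NAC for 30 min at 37 °C, then added to the insulin reductase assay at final 40 μM compound with 0, 1, 2 or 5 mM NAC. The assay uses 0.4 μM PDI preincubated 1 h at 37 °C, then DTT and bovine insulin, read at 620 nm, with % activity at 80 min.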
Target sequence in this assay (P07237 18-508 limits assumed): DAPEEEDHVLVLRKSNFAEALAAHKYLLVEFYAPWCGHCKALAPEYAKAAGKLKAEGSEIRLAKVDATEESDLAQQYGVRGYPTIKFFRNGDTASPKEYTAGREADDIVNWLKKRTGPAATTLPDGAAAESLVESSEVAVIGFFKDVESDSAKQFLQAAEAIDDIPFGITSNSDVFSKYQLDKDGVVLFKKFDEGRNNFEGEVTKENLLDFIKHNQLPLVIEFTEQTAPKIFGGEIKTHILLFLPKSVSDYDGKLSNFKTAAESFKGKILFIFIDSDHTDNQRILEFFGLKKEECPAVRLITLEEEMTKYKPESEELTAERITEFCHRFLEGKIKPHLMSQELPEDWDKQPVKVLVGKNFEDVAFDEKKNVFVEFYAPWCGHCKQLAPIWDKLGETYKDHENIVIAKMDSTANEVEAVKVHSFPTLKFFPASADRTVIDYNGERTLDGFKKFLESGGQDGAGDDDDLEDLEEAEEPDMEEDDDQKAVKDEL

Assay [4] concerns Protein disulfide-isomerase (Homo sapiens), P07237 [H256A]. As to the kind of experiment: Inhibition of recombinant human N-terminal His-tagged PDI H256A mutant expressed in Escherichia coli BL21 (DE3) pLysS at 10 uM assessed as reduction in enzyme-mediated bovine insulin aggregation. An outline of the steps: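 Insulin reductase assay against H256A PDI: 0.4 μM enzyme preincubated with compounds at 10 μM for 1 h at 37 °C in 100 mM sodium phosphate, 2 mM EDTA, 8 μM DTT, pH 7.0. Then 500 μM DTT and 130 μM bovine insulin added; aggregation read at 620 nm at room temperature. Activity % from OD change at 0 and 80 min, relative to PDI and DTT-only controls; three experiments.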
Chain of Protein disulfide-isomerase (Homo sapiens), P07237 [H256A] (P07237 whole entry H256A): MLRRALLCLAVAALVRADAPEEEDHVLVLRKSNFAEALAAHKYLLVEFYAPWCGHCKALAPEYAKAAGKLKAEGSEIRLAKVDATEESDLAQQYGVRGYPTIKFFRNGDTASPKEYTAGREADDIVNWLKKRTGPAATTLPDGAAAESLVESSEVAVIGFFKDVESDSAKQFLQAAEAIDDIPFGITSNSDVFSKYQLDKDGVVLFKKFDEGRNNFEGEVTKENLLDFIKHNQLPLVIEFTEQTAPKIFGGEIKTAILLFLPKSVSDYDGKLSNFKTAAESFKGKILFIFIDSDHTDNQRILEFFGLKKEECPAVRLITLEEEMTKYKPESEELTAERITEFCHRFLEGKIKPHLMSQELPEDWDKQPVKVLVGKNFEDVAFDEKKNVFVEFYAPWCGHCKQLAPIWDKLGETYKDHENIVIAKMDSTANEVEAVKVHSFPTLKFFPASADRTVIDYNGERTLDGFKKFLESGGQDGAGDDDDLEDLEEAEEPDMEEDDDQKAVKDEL

Assay [5] deals with U-87 MG. As to the kind of experiment: Effect on MMP2 expression in human U87MG cells at 10 uM measured after 24 hrs by Western blot analysis. The assay is classed as functional, cell-based. Particulars: U-87MG ATCC.
In assay [6] the target is T1, Protein disulfide-isomerase. As to the kind of experiment: Binding affinity to recombinant human N-terminal His-tagged PDI expressed in Escherichia coli BL21 (DE3) pLysS assessed as increase in melting temperature by ROX dye based thermal shift assay. An outline of the steps: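 Purified wild-type, C53S/C397S or H256A PDI at 0.5 mg/mL in 50 mM Tris, pH 7.0, with or without 100 μM compound, was mixed with ROX dye in a 20 µL well. DMSO (5% in buffer) was the control. Samples were heated 25–99 °C at 1 °C/min, and the Boltzmann melting temperature shift versus DMSO was reported. Mean ± SD of three experiments.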
Target sequence in this assay (P07237 18-508 limits assumed): as the sequence (P07237 18-508 limits assumed) above

Assay [7] has the same target. As to the kind of experiment: Inhibition of recombinant human N-terminal His-tagged PDI expressed in Escherichia coli BL21 (DE3) pLysS assessed as reduction in enzyme-mediated bovine insulin aggregation.
Target sequence in this assay (P07237 whole entry): as the sequence (P07237 whole entry H256A) above, with A256H counted along it
The next assay concerns D54 cell line. As to the kind of experiment: Inhibition of colony formation in 1 to 6 Gy-irradiated human D54 cells at 1 uM measured after 10 to 12 days by crystal violet staining based assay. Format: functional, cell-based. An outline of the steps:
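D54 cells irradiated at 0, 1, 2, 4 or 6 Gy and plated immediately at 200–1000 cells/well according to dose. Treated with DMSO, 0.05 μM PACMA31 or 1 μM compounds, grown 10–12 days, then colonies stained with 0.1% crystal violet.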

For assay [8], the system named is U-87 MG. As to the kind of experiment: Cytotoxicity against human U87MG cells assessed as inhibition of cell proliferation at <IC50 measured after 72 hrs by MTT assay relative to control. Format: functional, U-87MG ATCC.
Assay [9] deals with U-87 MG. As to the kind of experiment: Up regulation of BCO2 gene expression in human U87MG cells at 16 uM incubated for 4 hrs followed by bromouridine addition during last 30 mins of incubation by TRIzol-reagent based Bru-Seq analysis relative to control. The assay is classed as functional, U-87MG ATCC. An outline of the steps:
(§1)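 U87MG cells exposed to compound or DMSO vehicle for 4 h, with 2 mM bromouridine added for the final 30 min. Total RNA isolated with TRIzol; Bru-labelled nascent RNA captured on anti-BrdU antibody-conjugated magnetic beads and sequenced. Transcript abundance expressed as RPKM relative to DMSO. Experiment performed once.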

The subject of assay [10] is U-87 MG. As to the kind of experiment: Up regulation of HSPH1 gene expression in human U87MG cells at 16 uM incubated for 4 hrs followed by bromouridine addition during last 30 mins of incubation by TRIzol-reagent based Bru-Seq analysis relative to control. Format: functional, U-87MG ATCC. An outline of the steps:
as §1

The test system of assay [11] is U-87 MG. As to the kind of experiment: Up regulation of GCLC gene expression in human U87MG cells at 16 uM incubated for 4 hrs followed by bromouridine addition during last 30 mins of incubation by TRIzol-reagent based Bru-Seq analysis relative to control. The assay is classed as functional, U-87MG ATCC. An outline of the steps:
as §1

Assay [12] relates to A 172. As to the kind of experiment: Induction of morphological changes in human A172 cells assessed as necroptotic cell death at 20 uM measured after 48 hrs by Giemsa-staining based microscopic analysis. Format: functional.
Assay [13] has as its system U-87 MG. As to the kind of experiment: Down regulation of IL1B gene expression in human U87MG cells at 16 uM incubated for 4 hrs followed by bromouridine addition during last 30 mins of incubation by TRIzol-reagent based Bru-Seq analysis relative to control. Format: functional, U-87MG ATCC. An outline of the steps:
as §1

The subject of assay [14] is U-87 MG. As to the kind of experiment: Down regulation of ST8SIA4 gene expression in human U87MG cells at 10 uM incubated for 4 hrs followed by bromouridine addition during last 30 mins of incubation by TRIzol-reagent based Bru-Seq analysis relative to control. The assay is classed as functional, U-87MG ATCC. An outline of the steps:
(§2)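 Nascent transcription (Bru-seq) in U87MG cells: treatment at 10 μM for 4 h, with 2 mM bromouridine added for the final 30 min. Total RNA isolated with TRIzol; Bru-labelled RNA captured using anti-BrdU antibody on magnetic beads, then sequenced. Transcript traces reported as RPKM compared with DMSO-treated cells. Single experiment.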

Assay [15] concerns U-87 MG. As to the kind of experiment: Down regulation of CTHRC1 gene expression in human U87MG cells at 10 uM incubated for 4 hrs followed by bromouridine addition during last 30 mins of incubation by TRIzol-reagent based Bru-Seq analysis relative to control. Format: functional, U-87MG ATCC.
Assay [16] deals with U-87 MG. As to the kind of experiment: Up regulation of HSPA6 gene expression in human U87MG cells at 10 uM incubated for 4 hrs followed by bromouridine addition during last 30 mins of incubation by TRIzol-reagent based Bru-Seq analysis relative to control. The assay is classed as functional, U-87MG ATCC. The essentials: as §1
In assay [17] the test system is U-87 MG. As to the kind of experiment: Up regulation of SESN2 gene expression in human U87MG cells at 10 uM incubated for 4 hrs followed by bromouridine addition during last 30 mins of incubation by TRIzol-reagent based Bru-Seq analysis relative to control. Format: functional, U-87MG ATCC. An outline of the steps: as §1
For assay [18], the system named is U-87 MG. As to the kind of experiment: Down regulation of NFIA gene expression in human U87MG cells at 10 uM incubated for 4 hrs followed by bromouridine addition during last 30 mins of incubation by TRIzol-reagent based Bru-Seq analysis relative to control. Format: functional, U-87MG ATCC. The essentials:
as §2

The values that follow come from ChEMBL document CHEMBL4390639, “Design, Synthesis, and Biological Evaluation of Novel Allosteric Protein Disulfide Isomerase Inhibitors” (J Med Chem, 2019).

Active and inactive are the calls of the source. The calls are words filed in the database; no cut-off is given here.

In general, IC50 refers to the point on the concentration scale where inhibition reaches its midpoint. In the case of `CCCCCN(CCCCC)S(=O)(=O)c1ccc(C(=O)/C=C/c2cccc(O)c2)cc1`, the results for the half-maximal inhibitory concentration (IC50) (with HFF-1; in [7]) were 29.2 µM and 0.81 µM, respectively. Also, the outcome in the assay with A 172 [1] and with A 172 [2] was Active. In addition, the inhibition result in assay [3] and in assay [4] was “Active” each time. In addition, the result with U-87 MG [5] was inactive. In assay [6], the Activity result was “Dose-dependent effect”.
Take `O=C(/C=C/c1ccc(-c2cccnc2)cc1)c1cccc(O)c1`: the IC50 with HFF-1 was found to be 22.5 µM; in assay [7], 0.35 µM. For the same molecule, the inhibition result in the assay with D54 cell line was “Active”. In the assay with U-87 MG [8], the “inhibition (INH)” value is listed as more than 50%. For the same molecule, the inhibition entry in assay [4] was “inactive”. The outcome in the assay on U-87 MG [5] was inactive. Also, in [6], the Activity entry was “Dose-dependent effect”.
On to `COC(=O)c1cccc(/C=C/C(=O)c2cccc(O)c2)c1`, for which the values for the IC50 (in the assay on HFF-1; in assay [7]) were 17.4 µM and 0.12 µM, respectively. The “fold change (FC)” value in the assay with U-87 MG [9] was 1.9; in the assay with U-87 MG [10], 5; in the assay on U-87 MG [11], 1.9; in the assay with U-87 MG [13], 5.5. Further, in the assay on U-87 MG [8], the “inhibition (INH)” value is given as more than 50%. The result in the assay with A 172 [12] was Active. For the same molecule, the inhibition entry in [3] was “Active”. Further, the inhibition result in [4] is “inactive”. Besides, the outcome in the assay on U-87 MG [5] was inactive. The Activity result in [6] was “Dose-dependent effect”.
With `N#Cc1cccc(/C=C/C(=O)c2ccc(O)cc2)c1`, the IC50 in the assay on HFF-1 was found to be 91.2 µM. For the same molecule, the inhibition result in the assay with D54 cell line was “Active”. The result in the assay with A 172 [2] was Active. Moreover, the inhibition entry in [4] was “inactive”. Besides, the result with U-87 MG [5] was inactive.
For `CCCCCN(CCCCC)S(=O)(=O)c1ccc(C(=O)/C=C/c2cccc(C#N)c2)cc1`, the half-maximal inhibitory concentration (IC50) in the assay on HFF-1 was found to be 3.4 µM; in assay [7], 0.16 µM. Besides, the “fold change (FC)” value in the assay with U-87 MG [14] is on record as 3.1; in the assay with U-87 MG [15], 2.4; in the assay on U-87 MG [16], 464.7; in the assay with U-87 MG [17], 26.9; in the assay on U-87 MG [18], 2.4. The result in the assay on A 172 [2] was Active. In assay [4], the inhibition result is “inactive”. Moreover, the outcome with U-87 MG [5] was inactive.
